Data on ten molecules can be found in ChEMBL document CHEMBL1140685, “Synthesis and antitrichinellosis activity of some bis(benzimidazol-2-yl)amines” (2007).

Assay type in all cases: functional
The subject of test [1] is Trichinella spiralis. Briefly: Antitrichinellosis activity against Trichinella spiralis larvae at 50 ug/ml after 24 hrs by Campbell's method. The procedure, abridged: (§1)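 Encapsulated T. spiralis larvae were held at 150 per 1 ml physiological solution with compound dissolved in DMSO–water. Incubation was at 37 °C in a humid thermostatted chamber. Larval vitality was scored by stereomicroscope at 24 and 48 h after treatment.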

The subject of test [2] is Trichinella spiralis. Briefly: Antitrichinellosis activity against Trichinella spiralis larvae at 100 ug/ml after 24 hrs by Campbell's method. The procedure, abridged:
as §1

The subject of test [3] is Trichinella spiralis. In words: Antitrichinellosis activity against Trichinella spiralis larvae at 200 ug/ml after 24 hrs by Campbell's method. The procedure, abridged:
as §1

Test [4] deals with Trichinella spiralis. Briefly: Antitrichinellosis activity against Trichinella spiralis larvae at 50 ug/ml after 48 hrs by Campbell's method. The procedure, abridged:
as §1

Test [5] concerns Trichinella spiralis. In words: Antitrichinellosis activity against Trichinella spiralis larvae at 100 ug/ml after 48 hrs by Campbell's method. The procedure, abridged: as §1
In test [6] the test system is Trichinella spiralis. In words: Antitrichinellosis activity against Trichinella spiralis larvae at 200 ug/ml after 48 hrs by Campbell's method. The procedure, abridged: as §1
Test [7] deals with Trichinella spiralis. In words: Antitrichinellosis activity against Trichinella spiralis intestinal phase larvae in mouse at 50 mg/kg, po after 3 days. The procedure, abridged: (§2)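 White immature mice each infected with 150 Trichinella larvae, five mice per group. Oral dosing by thin metallic probe into the oesophagus as DMSO solution, once daily for 3 days starting on day 3 after infection. Controls were untreated mice and mice given albendazole at 100 mg/kg. Read-out was microscopic examination of small-intestine contents after autopsy for larvae.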

For test [8], the system named is Trichinella spiralis. In words: Antitrichinellosis activity against Trichinella spiralis intestinal phase larvae in mouse at 100 mg/kg, po after 3 days. The procedure, abridged: as §2

Take `Cn1c(Nc2nc3ccccc3[nH]2)nc2ccccc21`: the Efficacy in the test with Trichinella spiralis [1] is 9.1%; with Trichinella spiralis [2], 13.5%; with Trichinella spiralis [3], 30.2%; in the test on Trichinella spiralis [4], 17.2%; with Trichinella spiralis [5], 28.3%; in the test with Trichinella spiralis [6], 58.3%.

In the case of `CCn1c(Nc2nc3ccccc3[nH]2)nc2ccccc21`, the Efficacy with Trichinella spiralis [1] was 15.7%; in the test on Trichinella spiralis [2], 20%; in the test on Trichinella spiralis [3] it was 38.2%; in the test on Trichinella spiralis [4] it was 25.3%; in the test with Trichinella spiralis [5] it was 38.6%; with Trichinella spiralis [6], 65%.

In the case of `CCCn1c(Nc2nc3ccccc3[nH]2)nc2ccccc21`, the Efficacy came to 12% with Trichinella spiralis [1]; 17.6% with Trichinella spiralis [2]; 67.7% with Trichinella spiralis [3]; 20% in the test with Trichinella spiralis [4]; 34.5% in the test on Trichinella spiralis [5]; 78% in the test on Trichinella spiralis [6].

Turning to `CCn1c(Nc2nc3ccccc3n2C)nc2ccccc21`, the Efficacy with Trichinella spiralis [1] is 35.3%; in the test with Trichinella spiralis [2], 65.7%; in the test with Trichinella spiralis [3], 76.3%; in the test on Trichinella spiralis [4], 65.3%; in the test on Trichinella spiralis [5], 73%; with Trichinella spiralis [6] it was 84%.

Turning to `CCn1c(Nc2nc3ccccc3n2CC)nc2ccccc21`, the Efficacy in the test on Trichinella spiralis [1] is reported as 45.8%; in the test on Trichinella spiralis [2], 92%; in the test on Trichinella spiralis [3], 94%; in the test on Trichinella spiralis [7] it was 100%; with Trichinella spiralis [8], 100%; with Trichinella spiralis [4], 66.3%. The Efficacy in the test on Trichinella spiralis [5] was 97.5%; in the test on Trichinella spiralis [6], 98%.

Turning to `CCCn1c(Nc2nc3ccccc3n2CC)nc2ccccc21`, the Efficacy was 42% in the test on Trichinella spiralis [1]; 84% with Trichinella spiralis [2]; 96% in the test on Trichinella spiralis [3]; 100% in the test with Trichinella spiralis [7]; 100% in the test with Trichinella spiralis [8]; 46% in the test with Trichinella spiralis [4]. Also, the Efficacy amounted to 92.1% in the test on Trichinella spiralis [5] and 100% with Trichinella spiralis [6].

Consider `Cn1c(Nc2nc3ccccc3n2C)nc2ccccc21`, for which the Efficacy in the test on Trichinella spiralis [1] came to 8.8%; in the test with Trichinella spiralis [2], 17.3%; with Trichinella spiralis [3], 45.7%; with Trichinella spiralis [4] it was 14%; in the test with Trichinella spiralis [5], 18.3%; in the test on Trichinella spiralis [6], 67.9%.

Consider `CCCn1c(Nc2nc3ccccc3n2C)nc2ccccc21`, for which the Efficacy is 33.3% in the test on Trichinella spiralis [1]; 73.8% in the test with Trichinella spiralis [2]; 80% in the test on Trichinella spiralis [3]; 43.4% in the test with Trichinella spiralis [4]; 80% with Trichinella spiralis [5]; 88.4% in the test with Trichinella spiralis [6].

Take `CCCn1c(Nc2nc3ccccc3n2CCC)nc2ccccc21`: the Efficacy with Trichinella spiralis [1] is reported as 45.9%; in the test with Trichinella spiralis [2] it was 81.2%; in the test with Trichinella spiralis [3] it was 100%; with Trichinella spiralis [7] it was 100%; with Trichinella spiralis [8] it was 100%; in the test with Trichinella spiralis [4] it was 58.6%. Moreover, the Efficacy was determined as 95.3% in the test with Trichinella spiralis [5] and 100% in the test with Trichinella spiralis [6].

With `CCCSc1ccc2[nH]c(NC(=O)OC)nc2c1` [ALBENDAZOLE], the Efficacy in the test with Trichinella spiralis [1] is 10.6%; with Trichinella spiralis [2], 10.7%; in the test on Trichinella spiralis [3], 13.3%; in the test with Trichinella spiralis [8], 100%; with Trichinella spiralis [4], 14.8%; in the test with Trichinella spiralis [5], 15.1%. For the same molecule, the Efficacy in the test with Trichinella spiralis [6] was 17.4%.
